In ChEMBL document CHEMBL1121836, “Effect of structural change on acute toxicity and antiinflammatory activity in a series of imidazothiazoles and thiazolobenzimidazoles” (J Med Chem, 1981):
“And” between values parts separate entries of the source, which are not always exact repeats. Equal entries are not always repeated.

Experiments:
Mus musculus [1] = test: Compound was evaluated for the percent reduction of carrageenan induced edema in mice at dose of 10 mg/kg; type: functional
Mus musculus [2] = species on record: Mus musculus; test: (§1) Neurotoxic dose that causes minimal recognizable neurotoxicity in 50% of animals tested; type: functional
Procedure, shortened: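 Mice dosed orally or intraperitoneally; neurotoxicity scored on five end points, including a positional sense test in which a hind leg lowered over a table edge should be quickly lifted back to a normal position. NTD50 is the dose giving minimal recognizable neurotoxicity in 50% of animals tested.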

Mus musculus [3] = species on record: Mus musculus; test: Dose giving one-half of average maximal [40%] response in carrageenan assay; type: functional
Rattus norvegicus [4] = species on record: Rattus norvegicus; test: Ulcerogenic dose that produced gastric lesions, ulcers and/or hemorrhage in 50% of the animals tested; type: functional, Stomach
Procedure, shortened: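 Ten male Sprague–Dawley rats (ca. 160 g) were fasted 24 h with water available, then dosed po with compound or vehicle. At 4 h they were killed with CO2, and stomachs were opened along the greater curvature. A nonbiased observer scored ulcers, pitting or hemorrhagic spots. UD50 (lesions in 50% of animals) was determined by Litchfield–Wilcoxon.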

Mus musculus [5] = test: Compound was evaluated for the percent reduction of carrageenan induced edema in mice at dose of 200 mg/kg; type: functional
Mus musculus [6] = test: Percent analgesia in phenylquinone writhing assay at 10 mg/kg; type: functional
Procedure, shortened: (§2)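 Groups of 10 male mice were dosed orally with compound dissolved or suspended in 0.25% methylcellulose (0.25 mL per mouse). After the designated interval they were challenged ip with 0.25 mL of 0.02% phenylquinone in aqueous ethanol (95:5). Read-out is the percentage of mice protected from writhing.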

Rattus norvegicus [7] = test: Compound was evaluated in the developed adjuvant arthritis assay at a dose of 300 mg/kg for the percent reduction of carrageenan induced edema (LHF) on 21st day; type: functional
Procedure, shortened: (§3)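 Rats received 0.1 mL heat-killed Mycobacterium tuberculosis suspension (3.5 mg/mL) into the left hind footpad on day 1. On day 20, animals with developed arthritis (all four paws swollen, tail and ears involved) were used. Oral gavage in 0.25% methylcellulose (0.005 mL/g) on days 20 and 22. Hind paw volumes were recorded daily on days 20–23. Mean group volume is expressed as percent change from day 20.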

Mus musculus [8] = test: Percent analgesia in phenylquinone writhing assay at 30 mg/kg; type: functional; procedure, shortened: as §2
Rattus norvegicus [9] = test: Compound was evaluated in the developed adjuvant arthritis assay at a dose of 30 mg/kg for the percent reduction of carrageenan induced edema (LHF) on 21st day; type: functional; procedure, shortened: as §3
[10] = Compound was evaluated for the toxicity in mice; type: organism-based; conditions: mouse, in vivo
Mus musculus [11] = test: Percent analgesia in phenylquinone writhing assay at 100 mg/kg; type: functional; procedure, shortened: as §2
Mus musculus [12] = species on record: Mus musculus; test: Dose giving one-half of average maximal [40%] response in phenylquinone writhing assay; type: functional
Rattus norvegicus [13] = test: Compound was evaluated in the developed adjuvant arthritis assay at a dose of 300 mg/kg for the percent reduction of carrageenan induced edema (LHF) on 23rd day; type: functional; procedure, shortened: as §3
Mus musculus [14] = test: Compound was evaluated for the percent reduction of carrageenan induced edema in mice at dose of 3 mg/kg; type: functional
Rattus norvegicus [15] = test: Compound was evaluated in the developed adjuvant arthritis assay at a dose of 100 mg/kg for the percent reduction of carrageenan induced edema (LHF) on 23rd day; type: functional; procedure, shortened: as §3
[16] = Lethal dose evaluated in NPP assay; type: toxicity, organism-based; conditions: mouse, in vivo
Rattus norvegicus [17] = test: Compound was evaluated in the developed adjuvant arthritis assay at a dose of 100 mg/kg for the percent reduction of carrageenan induced edema (LHF) on 21st day; type: functional; procedure, shortened: as §3
Rattus norvegicus [18] = test: Compound was evaluated in the developed adjuvant arthritis assay at a dose of 300 mg/kg for the percent reduction of carrageenan induced edema (LHF) on 22nd day; type: functional; procedure, shortened: as §3
Mus musculus [19] = test: Compound was evaluated for the percent reduction of carrageenan induced edema in mice at dose of 30 mg/kg; type: functional
Rattus norvegicus [20] = test: Compound was evaluated in the developed adjuvant arthritis assay at a dose of 30 mg/kg for the percent reduction of carrageenan induced edema (LHF) on 22nd day; type: functional; procedure, shortened: as §3
Mus musculus [21] = test: Compound was evaluated for the percent reduction of carrageenan induced edema in mice at dose of 100 mg/kg; type: functional
Rattus norvegicus [22] = test: Compound was evaluated in the developed adjuvant arthritis assay at a dose of 100 mg/kg for the percent reduction of carrageenan induced edema (LHF) on 22nd day; type: functional; procedure, shortened: as §3
Rattus norvegicus [23] = test: Compound was evaluated in the developed adjuvant arthritis assay at a dose of 30 mg/kg for the percent reduction of carrageenan induced edema (LHF) on 23rd day; type: functional; procedure, shortened: as §3
Mus musculus [24] = test: Compound was evaluated for the percent reduction of carrageenan induced edema in mice at dose of 40 mg/kg; type: functional
Mus musculus [25] = test: Compound was evaluated for the percent reduction of carrageenan induced edema in mice at dose of 50 mg/kg; type: functional
Rattus norvegicus [26] = test: Compound was evaluated in the developed adjuvant arthritis assay at a dose of 10 mg/kg for the percent reduction of carrageenan induced edema (LHF) on 23rd day; type: functional; procedure, shortened: as §3
Rattus norvegicus [27] = test: Compound was evaluated in the developed adjuvant arthritis assay at a dose of 10 mg/kg for the percent reduction of carrageenan induced edema (LHF) on 21st day; type: functional; procedure, shortened: as §3
Rattus norvegicus [28] = test: Compound was evaluated in the developed adjuvant arthritis assay at a dose of 10 mg/kg for the percent reduction of carrageenan induced edema (LHF) on 22nd day; type: functional; procedure, shortened: as §3
Mus musculus [29] = test: Compound was evaluated for the percent reduction of carrageenan induced edema in mice at dose of 25 mg/kg; type: functional
Rattus norvegicus [30] = test: Compound was evaluated in the developed adjuvant arthritis assay at a dose of 1 mg/kg for the percent reduction of carrageenan induced edema (LHF) on 21nd day; type: functional; procedure, shortened: as §3
Rattus norvegicus [31] = test: Compound was evaluated in the developed adjuvant arthritis assay at a dose of 3 mg/kg for the percent reduction of carrageenan induced edema (LHF) on 22nd day; type: functional; procedure, shortened: as §3
Rattus norvegicus [32] = test: Compound was evaluated in the developed adjuvant arthritis assay at a dose of 0.3 mg/kg for the percent reduction of carrageenan induced edema (LHF) on 22nd day; type: functional; procedure, shortened: as §3
Mus musculus [33] = test: Percent analgesia in phenylquinone writhing assay at 0.3 mg/kg; type: functional; procedure, shortened: as §2
Mus musculus [34] = test: Compound was evaluated for the percent reduction of carrageenan induced edema in mice at dose of 1.0 mg/kg; type: functional
Mus musculus [35] = test: Compound was evaluated for the percent reduction of carrageenan induced edema in mice at dose of 0.3 mg/kg; type: functional
Mus musculus [36] = test: Percent analgesia in phenylquinone writhing assay at 1 mg/kg; type: functional; procedure, shortened: as §2
Rattus norvegicus [37] = test: Compound was evaluated in the developed adjuvant arthritis assay at a dose of 1 mg/kg for the percent reduction of carrageenan induced edema (LHF) on 23rd day; type: functional; procedure, shortened: as §3
Rattus norvegicus [38] = test: Compound was evaluated in the developed adjuvant arthritis assay at a dose of 3 mg/kg for the percent reduction of carrageenan induced edema (LHF) on 23rd day; type: functional; procedure, shortened: as §3
Rattus norvegicus [39] = test: Compound was evaluated in the developed adjuvant arthritis assay at a dose of 3 mg/kg for the percent reduction of carrageenan induced edema (LHF) on 21st day; type: functional; procedure, shortened: as §3
Rattus norvegicus [40] = test: Compound was evaluated in the developed adjuvant arthritis assay at a dose of 0.3 mg/kg for the percent reduction of carrageenan induced edema (LHF) on 23rd day; type: functional; procedure, shortened: as §3
Rattus norvegicus [41] = test: Compound was evaluated in the developed adjuvant arthritis assay at a dose of 1 mg/kg for the percent reduction of carrageenan induced edema (LHF) on 22nd day; type: functional; procedure, shortened: as §3
Mus musculus [42] = test: Compound was evaluated for the percent reduction of carrageenan induced edema in mice at dose of 3.0 mg/kg; type: functional
Mus musculus [43] = test: Percent analgesia in phenylquinone writhing assay at 3 mg/kg; type: functional; procedure, shortened: as §2
[44] = as §1; type: toxicity, organism-based; conditions: mouse, in vivo; read-out: NTD50
Procedure, shortened: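 NTD50 in mice is the oral or intraperitoneal dose causing minimal recognizable neurotoxicity in 50% of animals, judged by five end points, including a positional sense test (hind leg lowered over a table edge should be lifted back).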

Mus musculus [45] = test: Percent analgesia in phenylquinone writhing assay at 300 mg/kg; type: functional; procedure, shortened: as §2

Structure (SMILES): CS(=O)(=O)C1=C(c2ccccc2)N2CCN=C2S1
- Reduction (Mus musculus [1]): 33%
- NTD50 (Mus musculus [2]): 690 mg/kg
- ED50 (Mus musculus [3]): 30 mg/kg
- UD50 (Rattus norvegicus [4]): >100 mg/kg
- Reduction (Mus musculus [5]): 43%
- Analgesia (Mus musculus [6]): 10%
- Reduction (Rattus norvegicus [7]): 10%
- Analgesia (Mus musculus [8]): 60%
- Reduction (Rattus norvegicus [9]): 10%
- LD50 [10]: > 300 mg/kg
- Analgesia (Mus musculus [11]): 90%
- ED50 (Mus musculus [12]): 30 mg/kg
- Reduction (Rattus norvegicus [13]): 17%
- Reduction (Mus musculus [14]): 15%
- Reduction (Rattus norvegicus [15]): 16%
- LD50 [16]: > 1000 mg/kg
- Reduction (Rattus norvegicus [17]): 11%
- Reduction (Rattus norvegicus [18]): 19%
- Reduction (Mus musculus [19]): 26%
- Reduction (Rattus norvegicus [20]): 15%
- Reduction (Mus musculus [21]): 30%
- Reduction (Rattus norvegicus [22]): 26%
- Reduction (Rattus norvegicus [23]): 7%

Structure (SMILES): CC1=CSC2=NC(C)(C)CN12
- LD50 [10]: 60 mg/kg
- Reduction (Mus musculus [24]): 0%

Structure (SMILES): CC1(O)CSC2=NC3CCCCC3N21 (stereo not given)
- Reduction (Mus musculus [25]): 45%
- Reduction (Mus musculus [1]): 15%
- Reduction (Rattus norvegicus [26]): 11%
- Reduction (Rattus norvegicus [27]): 3%
- Reduction (Rattus norvegicus [28]): 2%
- Reduction (Mus musculus [14]): 10%
- Reduction (Mus musculus [29]): 7%
- Reduction (Mus musculus [19]): 7%

Structure (SMILES): CC1=C(C(=O)Nc2c(C)cc(C)cc2C)SC2=NC(C)(C)CN21
- LD50 [10]: 60 mg/kg
- Reduction (Mus musculus [24]): 3%

Structure (SMILES): CC1=C(C(=O)Nc2c(C)cc(C)cc2C)SC2=NC(C)CN21 (stereo not given)
- Reduction (Mus musculus [5]): 24%
- LD50 [10]: 400 mg/kg

Structure (SMILES): COc1ccc2c(c1)c(CC(=O)O)c(C)n2C(=O)c1ccc(Cl)cc1 [INDOMETHACIN]
- Reduction (Rattus norvegicus [30]): 21%
- Reduction (Rattus norvegicus [31]): 25%
- NTD50 (Mus musculus [2]): 110 mg/kg
- ED50 (Mus musculus [3]): 1 mg/kg
- Reduction (Rattus norvegicus [32]): 21%
- UD50 (Rattus norvegicus [4]): 6 mg/kg
- Analgesia (Mus musculus [33]): 20%
- Reduction (Mus musculus [34]): 22%
- LD50 [10]: 160 mg/kg
- ED50 (Mus musculus [12]): 1 mg/kg
- Reduction (Mus musculus [35]): 11%
- Analgesia (Mus musculus [36]): 60%
- Reduction (Rattus norvegicus [37]): 29%
- LD50 [16]: 160 mg/kg
- Reduction (Rattus norvegicus [38]): 35%
- Reduction (Rattus norvegicus [39]): 17%
- Reduction (Rattus norvegicus [40]): 13% and 19%
- Reduction (Rattus norvegicus [41]): 29%
- Reduction (Mus musculus [42]): 39%
- Analgesia (Mus musculus [43]): 70%

Structure (SMILES): CC(=O)Oc1ccccc1C(=O)O [ASPIRIN]
- TD50 [44]: 200 mg/kg
- ED50 (Mus musculus [3]): 70 mg/kg
- UD50 (Rattus norvegicus [4]): 27 mg/kg
- Analgesia (Mus musculus [45]): 90%
- Analgesia (Mus musculus [8]): 20%
- Analgesia (Mus musculus [11]): 60%
- ED50 (Mus musculus [12]): 85 mg/kg

Structure (SMILES): CS(=O)(=O)CC1=CSC2=NCCN12
- Reduction (Mus musculus [5]): 11%
